Source: PubChem BioAssay (Broad Institute)
CFTR F508del cor – correctors of CFTR F508del function in bronchial epithelial cells | CFBE cells, YFP halide quenching; stimulated with forskolin plus potentiator P3; % fluorescence drop versus neutral controls | 350,000 tested, 0.36% active | activity (quench increase), % at 7.58 µM;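 active = mean added fluorescence quench of at least 8% versus neutral control, with both replicates also reaching 8%; inconclusive = only one of the mean or replicate conditions met; inactive = mean below 8% and not both replicates reaching 8%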;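 note: cells transiently co-express mutant CFTR-F508del with the halide-sensitive YFP; corrector assay measuring rescue of mutant channel to the surface after 24 h compound exposure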
FGF22 binding – FGF22 (human) thermal shift binding. recombinant FGF22 thermal shift, SYPRO orange fluorescence; percent of sucrose octasulfate shift, DMSO zero. activity (Tm shift, normalised), % at 9.99 µM. 340,000 tested, 1.5% active. Q9HCT0;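 active = mean Tm shift, scaled 0 neutral to 100 positive control, at about 1.3% or above, every replicate too, limit read from the data; inconclusive = no clear call, values can overlap the other calls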
ERAP1 inh – blocks human ERAP1 aminopeptidase activity; Q9NZ08; recombinant ERAP1, Leu-AMC fluorescence, 60 min; inhibition, % at 10.7 µM; 340,000 tested, 0.15% active; AID 652197;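 active = mean replicate inhibition of at least 30%, or all replicates individually reaching that 30% level; inactive = mean below 30% and not every replicate reaching it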
E-sel inducer – E-selectin induction on HUVECs; P16581; HUVEC E-selectin immunofluorescence imaging; normalized: neutral wells 0, TNF-alpha wells 100; activation, % at 7.58 µM; 260,000 tested, 0.37% active;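 active = mean E-selectin-positive cell signal at least 10% of the positive control, reached in at least 60% of replicates, without over 20% cell loss; inconclusive = no rule given, readout overlaps actives, possibly toxicity-flagged; inactive = the rest, including those meeting only one limit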
Target sequence (P16581 whole entry, looked up): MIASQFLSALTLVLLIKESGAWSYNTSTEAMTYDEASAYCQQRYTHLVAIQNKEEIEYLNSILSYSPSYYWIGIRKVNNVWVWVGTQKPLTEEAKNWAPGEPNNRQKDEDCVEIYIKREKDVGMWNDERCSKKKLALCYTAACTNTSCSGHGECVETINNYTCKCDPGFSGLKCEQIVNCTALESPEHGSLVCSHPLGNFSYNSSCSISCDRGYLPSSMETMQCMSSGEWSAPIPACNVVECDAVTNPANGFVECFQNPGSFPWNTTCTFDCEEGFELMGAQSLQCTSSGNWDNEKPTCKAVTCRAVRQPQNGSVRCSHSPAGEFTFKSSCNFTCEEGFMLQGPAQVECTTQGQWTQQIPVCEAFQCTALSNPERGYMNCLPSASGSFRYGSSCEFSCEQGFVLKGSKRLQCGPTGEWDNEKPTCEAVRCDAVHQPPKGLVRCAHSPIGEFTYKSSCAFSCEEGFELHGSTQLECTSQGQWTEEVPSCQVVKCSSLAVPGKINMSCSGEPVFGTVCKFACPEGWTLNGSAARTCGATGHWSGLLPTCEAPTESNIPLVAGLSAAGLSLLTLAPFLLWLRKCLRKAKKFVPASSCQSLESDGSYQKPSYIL
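System: HUVEC / Compound: single concentration / Signal: immunofluorescence imaging / Read-out: percent E-selectin-positive cells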
DENV2 CPE – inhibitors of DENV2 cytopathic effect. DENV2-infected cells, cytopathic effect rescue, plate reader. CPE inhibition, % at 9.99 µM. AID 651640. 350,000 tested, 1.7% active; in the data active = CPE inhibition above about 20%, passing the limit was not always enough; inconclusive = no clear call, values can overlap the other calls; tested in BHK-21 cells
Large screens that a line does not name were inactive; ! = not active in a repeat. Shown are actives, neighbours in structure and some others; about 3.7% of the full set was active somewhere.

Cc1ccc(Cc2c(-c3ccccc3)nc3c4ccccc4ccn23)cc1	none
O=C(C[C@@H]1CC[C@H](NC(=O)c2ccncc2)[C@@H](CO)O1)NCC1CCCCC1	none
C[C@@H]1CN([C@@H](C)CO)C(=O)CCCn2cc(nn2)CO[C@@H]1CN(C)Cc1cccc(C(=O)O)c1	DENV2 CPE 30
CC(=O)c1cccc(CN2CCN(CCC(C)C)C(CCO)C2)c1 (stereo unspecified)	none
C/C=C/c1cnc2c(c1)C(=O)N([C@@H](C)CO)C[C@H](C)[C@H](CN(C)C(=O)C1CCC1)O2	none (no result: FGF22 binding, ERAP1 inh, DENV2 CPE)
CCNC(=O)C[C@H]1CC[C@@H]2[C@H](COc3ccc(NC(=O)NC(C)C)cc3C(=O)N2C)O1	DENV2 CPE 41
Cc1cccc(OCC(=O)NCC(=O)N/N=C/c2cc(Br)ccc2OCc2ccccc2)c1	none (no result: E-sel inducer)
C[C@@H]1CN([C@H](C)CO)C(=O)c2cccc(NC(=O)C3CCCCC3)c2O[C@H]1CN(C)S(C)(=O)=O	none
Cc1nn(C)c(C(=O)NNC(=S)NC2CCCCC2)c1Br	FGF22 binding 43 (no result: E-sel inducer)
C[C@H](CO)N1C[C@H](C)[C@@H](CN(C)S(=O)(=O)c2cn(C)cn2)Oc2ccc(NC(=O)CCCN(C)C)cc2C1=O	none
Cc1oc(-c2ccc3ccccc3c2)nc1CN(C)C(C)c1ccncn1 (stereo unspecified)	FGF22 binding 44 (no result: E-sel inducer)
O=S(=O)(N[C@@H]1CC[C@@H](CCn2cc(C3(O)CCCC3)nn2)O[C@H]1CO)c1ccc(Cl)cc1	none
COc1ccccc1Cc1c(-c2ccc(Cl)cc2)nc2ccc(Br)cn12	CFTR F508del cor 10.3 (no result: E-sel inducer)
O=C(NCC[C@@H]1CC[C@@H](NS(=O)(=O)c2cccc(F)c2)[C@@H](CO)O1)C1CCCC1	none
C[C@@H]1CCCCO[C@@H](CN(C)S(=O)(=O)c2ccc(F)cc2)[C@H](C)CN([C@@H](C)CO)C(=O)c2cc(NS(=O)(=O)c3cccs3)ccc2O1	none
COc1cccc(S(=O)(=O)Nc2ccc3c(c2)C(=O)N(C)C[C@@H](OC)[C@@H](C)CN(C(=O)Cc2cccnc2)[C@@H](C)CO3)c1	none
Cc1ccc(S(=O)(=O)N/N=C/c2cc([N+](=O)[O-])ccc2O)cc1[N+](=O)[O-]	FGF22 binding 44 (no result: E-sel inducer)
COCCNC(=O)C[C@H]1C=C[C@H](NC(=O)NC2CCCCC2)[C@@H](CO)O1	none
C[C@@H]1CN([C@@H](C)CO)C(=O)c2cc(NC(=O)Cn3cnnn3)ccc2O[C@@H]1CN(C)Cc1ccc2c(c1)OCO2	none
CCCNC(=O)N1C[C@H]2[C@@H](c3ccccc31)[C@H](CO)N2C(=O)C1CCOCC1	none (no result: FGF22 binding, ERAP1 inh, DENV2 CPE)
COc1ccc(NC(=O)NC2(C(=O)N3CCOCC3)CCCCC2)cc1	E-sel inducer 39, DENV2 CPE inconclusive
CNC[C@@H]1Oc2ccc(NS(=O)(=O)c3ccc(Cl)cc3)cc2C(=O)N([C@H](C)CO)C[C@@H]1C	DENV2 CPE 39!
C[C@@H]1CN([C@@H](C)CO)C(=O)c2cc(Br)cnc2O[C@@H]1CN(C)S(C)(=O)=O	DENV2 CPE 32!
O=C(Cc1cccc([N+](=O)[O-])c1)Nc1ccc(C(=O)N2CCCCC2)cc1	DENV2 CPE 81.3
C[C@H]1CN([C@@H](C)CO)S(=O)(=O)c2ccc(-c3cccc(C#N)c3)cc2O[C@H]1CN(C)Cc1cccc(F)c1	none
COc1ccc(-c2nc3c4ccccc4ccn3c2Cc2cccc(Cl)c2)cc1OC	DENV2 CPE 75.8
COc1cc(CN2CCN(c3cccc(C)c3C)CC2)cc([N+](=O)[O-])c1O	FGF22 binding 43.4 (no result: E-sel inducer)
CCOc1ccc(CCNC(=O)COC(=O)Cn2cnc3c2c(=O)n(C)c(=O)n3C)cc1OCC	ERAP1 inh 47.8
CCCNC(=O)N1[C@H](CNC(=O)c2cccc(F)c2)[C@@H](c2ccccc2)[C@@H]1CO	DENV2 CPE 43 (no result: FGF22 binding, ERAP1 inh)
CCC(=O)Nc1ccc(NC(=O)c2ccco2)cc1	none (no result: E-sel inducer)
COc1ccc(NC(=O)N(C)C[C@@H]2Oc3ccc(N(C)C)cc3C(=O)N([C@H](C)CO)C[C@H]2C)cc1	none
COc1ccccc1NC(=O)N1C[C@@H]2[C@H](c3ccccc31)[C@@H](CO)N2C(C)=O	DENV2 CPE 44
O=C(Nc1ccc(Cc2ccncc2)cc1)c1cccs1	DENV2 CPE 31 (no result: E-sel inducer)
COc1cccc(C(=O)N2C[C@H]3[C@@H](c4ccccc42)[C@H](CO)N3C(=O)c2ccc(F)cc2)c1	DENV2 CPE 27 (no result: FGF22 binding)
Cc1cc(SCC(=O)O)nc2ccccc12	none
COc1ccccc1N=C1NC(=O)/C(=C/c2ccc(N(C)C)cc2)S1	CFTR F508del cor 15.3 (no result: E-sel inducer)
CN(C)C(=O)C(CCN1CCC(O)(c2ccc(Cl)cc2)CC1)(c1ccccc1)c1ccccc1	CFTR F508del cor 11, DENV2 CPE inconclusive
C[C@@H]1CN([C@H](C)CO)C(=O)c2cc(Br)cnc2O[C@@H]1CN(C)C(=O)c1ccccc1	DENV2 CPE 65!
C/C(=N\NC(=O)c1ccc(Cn2cc([N+](=O)[O-])cn2)o1)c1cccc(NC(=O)C(C)C)c1	DENV2 CPE 28 (no result: CFTR F508del cor, E-sel inducer)
C[C@@H]1CN([C@@H](C)CO)C(=O)c2cc(NS(=O)(=O)c3cn(C)cn3)ccc2O[C@H]1CN(C)C(=O)Nc1ccc(F)cc1	E-sel inducer 87 (no result: FGF22 binding, ERAP1 inh, DENV2 CPE)
CCCCn1nc(C(=O)Nc2ccc(-n3cnnn3)cc2)c2ccccc2c1=O	DENV2 CPE 57
CC(C)(C)NC(=O)/C=C/c1cccs1	none
CNC(=S)N1N=C(c2ccc(C)cc2)CC1c1ccc(N(C)C)cc1 (stereo unspecified)	FGF22 binding 44
COc1ccc(NC(=O)Nc2ccc3c(c2)CC(=O)N([C@H](C)CO)C[C@@H](C)[C@H](CN(C)S(=O)(=O)c2ccc(C)cc2)O3)cc1	DENV2 CPE 34
CC(C)NC(=O)Nc1ccc2c(c1)C(=O)N([C@H](C)CO)C[C@@H](C)[C@H](CN(C)C(=O)Nc1ccc(C(F)(F)F)cc1)OCCCC[C@@H](C)O2	DENV2 CPE 50
O=C(N/N=C/c1c[nH]c2ccccc12)c1[nH]c2ccc(Br)cc2c1-c1ccccc1	none (no result: CFTR F508del cor, E-sel inducer)
COc1ccc(OC)c(-n2nnnc2SCC(=O)Nc2ccccc2OC)c1	none
O=c1c2cc(Br)ccc2[nH]c(=S)n1Cc1ccccn1	DENV2 CPE 31 (no result: E-sel inducer)
CC1=CCC[C@H]2[C@H](C1)C(=O)C[C@@H](C)[C@]2(C)CC/C(=C/CO)CO	DENV2 CPE 24 (no result: E-sel inducer)
CC(C)NC(=O)N[C@H]1C=C[C@@H](CC(=O)NCc2ccc(Oc3ccccc3)cc2)O[C@@H]1CO	none
COC(=O)c1cn(NC(=O)Cn2nc([N+](=O)[O-])c(Br)c2C)c(=O)c2ccccc12	FGF22 binding 43.3 (no result: E-sel inducer)
C[C@H](CO)N1C[C@H](C)[C@H](CN(C)Cc2ccc(C(=O)O)cc2)OCCCC[C@H](C)Oc2ccc(NC(=O)CCCN(C)C)cc2C1=O	DENV2 CPE 30
